In ChEMBL document CHEMBL4145654, “Structure-Based Discovery of CF53 as a Potent and Orally Bioavailable Bromodomain and Extra-Terminal (BET) Bromodomain Inhibitor” (J Med Chem, 2018):

How the values were obtained:
[1] = target: Bromodomain-containing protein 3 (Homo sapiens, UniProt Q15059); assay: Binding affinity to human BRD3 bromodomain 1 (P24 to E144 residues) expressed in bacterial expression system by BROMOscan assay
[2] = target: Peregrin (Homo sapiens, UniProt P55201); assay: Binding affinity to human BRPF1 (E627 to G740 residues) expressed in bacterial expression system by BROMOScan assay
[3] = species on record: Homo sapiens; assay: Selectivity index, ratio of Kd for human EP300 (A1040 to G1161 residues) to Kd for human BRDT bromodomain 2 (K250 to E382 residues)
[4] = target: Chromatin remodeling regulator CECR2 (Homo sapiens, UniProt Q9BXF3); assay: Binding affinity to human CECR2 (P423 to D543 residues) expressed in bacterial expression system by BROMOscan assay
[5] = target: Bromodomain adjacent to zinc finger domain protein 2B (Homo sapiens, UniProt Q9UIF8); assay: Binding affinity to human BAZ2B (S2054 to S2168 residues) expressed in bacterial expression system by BROMOScan assay
[6] = Apparent volume of distribution in Balb/c mouse at 5 mg/kg, iv by LC-MS/MS analysis; assay type: ADME, organism-based; conditions: in vivo, read-out: Vz
Procedure, shortened: (§1)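 Balb/c mice dosed iv at 5.0 mg/kg or po at 25 mg/kg, compound in vehicle of 20% (v/v) PCP and 70% (v/v) PBS. Serial blood samples taken at 0, 5, 15, 30 min and 1, 2, 4, 6, 8, 24 h. Plasma obtained by centrifugation and stored at −80 °C. Analysis by LC-MS/MS, positive-ion MRM. Parameters from noncompartmental analysis.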

[7] = species on record: Homo sapiens; assay: Selectivity index, ratio of Kd for human CREBBP (R1081 to G1197 residues) to Kd for human BRD4 bromodomain 2 (K333 to E460 residues)
[8] = Drug uptake in tumor of SCID mouse xenografted with human MDA-MB-231 cells at 50 mg/kg administered via oral gavage measured after 1 hr; assay type: ADME, organism-based, Neoplasm; conditions: read-out: Drug uptake
Procedure, shortened: (§2)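 Limited PK in SCID mice bearing MDA-MB-231 tumors, 50 mg/kg given by oral gavage. Plasma and tumor tissue drug levels measured at two time points per compound. Values are the mean of two mice/tumors per time point.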

[9] = Clearance in Balb/c mouse at 5 mg/kg, iv by LC-MS/MS analysis; assay type: ADME, organism-based; conditions: in vivo; procedure, shortened: as §1
[10] = species on record: Homo sapiens; assay: Selectivity index, ratio of Kd for human EP300 (A1040 to G1161 residues) to Kd for human BRD4 bromodomain 1 (N44 to E168 residues)
[11] = system: MDA-MB-231; assay: Growth inhibition of human MDA-MB-231 cells after 4 days by WST-8 assay; assay type: functional, cell-based; conditions: MDA-MB-231, 96 h
Procedure, shortened: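 Cells used within 3 months of thaw. Breast cancer cells seeded at 3000 cells/well, then serially diluted compound added, cultured 4 days. Growth read by WST-8 (10% v/v final, 1−3 h, 450 nm). Readings normalized to DMSO-treated cells. IC50 by nonlinear regression.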

[12] = species on record: Homo sapiens; assay: Selectivity index, ratio of Kd for human EP300 (A1040 to G1161 residues) to Kd for human BRDT bromodomain 1 (N21 to E137 residues)
[13] = target: Bromodomain-containing protein 4 (Homo sapiens, UniProt O60885); assay: Inhibition of FAM-labeled ZBA248 binding to recombinant human BRD4 bromodomain 1 (44 to 168 residues) expressed in Rosetta2 Escherichia coli DE3 cells after 30 mins by fluorescence polarization assay
Procedure, shortened: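 Recombinant human BRD4 BD1 (residues 44−168) in a fluorescence polarization competitive binding assay, run as described in earlier work.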

[14] = species on record: Homo sapiens; assay: Selectivity index, ratio of Kd for human EP300 (A1040 to G1161 residues) to Kd for human BRD2 bromodomain 1 (K71 to N194 residues)
[15] = species on record: Homo sapiens; assay: Selectivity index, ratio of Kd for human CREBBP (R1081 to G1197 residues) to Kd for human BRD2 bromodomain 2 (E348 to D455 residues)
[16] = AUC in Balb/c mouse at 5 mg/kg, iv by LC-MS/MS analysis; assay type: ADME, organism-based; conditions: in vivo; procedure, shortened: as §1
[17] = target: SWI/SNF-related matrix-associated actin-dependent regulator of chromatin subfamily A member 4 (Homo sapiens, UniProt P51532); assay: Binding affinity to human SMARCA4 (A1448 to S1575 residues) expressed in bacterial expression system by BROMOScan assay
[18] = species on record: Homo sapiens; assay: Selectivity index, ratio of Kd for human EP300 (A1040 to G1161 residues) to Kd for human BRD3 bromodomain 2 (G306 to P416 residues)
[19] = species on record: Homo sapiens; assay: Selectivity index, ratio of Kd for human CREBBP (R1081 to G1197 residues) to Kd for human BRD3 bromodomain 1 (P24 to E144 residues)
[20] = species on record: Homo sapiens; assay: Selectivity index, ratio of Kd for human CREBBP (R1081 to G1197 residues) to Kd for human BRDT bromodomain 1 (N21 to E137 residues)
[21] = species on record: Homo sapiens; assay: Selectivity index, ratio of Kd for human EP300 (A1040 to G1161 residues) to Kd for human BRD4 bromodomain 2 (K333 to E460 residues)
[22] = Drug uptake in tumor of SCID mouse xenografted with human MDA-MB-231 cells at 50 mg/kg administered via oral gavage measured after 6 hrs; assay type: ADME, organism-based, Neoplasm; conditions: read-out: Drug uptake; procedure, shortened: as §2
[23] = target: Bromodomain-containing protein 2 (Homo sapiens, UniProt P25440); assay: Binding affinity to human BRD2 bromodomain 1 (K71 to N194 residues) expressed in bacterial expression system by BROMOscan assay
[24] = system: Mus musculus; assay: Cmax in Balb/c mouse at 25 mg/kg, po by LC-MS/MS analysis; assay type: ADME, organism-based; set-up: dose 25 mg/kg, route oral; conditions: in vivo; procedure, shortened: as §1
[25] = species on record: Homo sapiens; assay: Selectivity index, ratio of Kd for human CECR2 (P423 to D543 residues) to Kd for human BRD2 bromodomain 1 (K71 to N194 residues)
[26] = target: Bromodomain and WD repeat-containing protein 1 (Homo sapiens, UniProt Q9NSI6); assay: Binding affinity to human WDR9 bromodomain 2 (A1310 to E1430 residues) expressed in bacterial expression system by BROMOscan assay
[27] = system: RS4-11; assay: Antitumor activity against human RS4:11 cells xenografted in SCID mouse assessed as tumor growth inhibition at 25 mg/kg administered via oral gavage measured on day 35; assay type: functional; conditions: RS4-11, po, 840 h, read-out: TGI
Procedure, shortened: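 SCID mice were implanted subcutaneously on the dorsal side with 5 × 10⁶ MDA-MB-231 or RS4;11 cells in 50% Matrigel, one tumor per mouse. At ca. 100 mm3, mice were randomized to treatment or vehicle groups and dosed by oral gavage. Tumor volume = L × W²/2. Body weight change tracked. p values by two-tailed unpaired t-test.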

[28] = target: Bromodomain-containing protein 8 (Homo sapiens, UniProt Q9H0E9); assay: Inhibition of BRD8 bromodomain 1 (unknown origin) by BROMOScan assay

Chain of Bromodomain and WD repeat-containing protein 1 (Q9NSI6 whole entry, the tested form may be a part): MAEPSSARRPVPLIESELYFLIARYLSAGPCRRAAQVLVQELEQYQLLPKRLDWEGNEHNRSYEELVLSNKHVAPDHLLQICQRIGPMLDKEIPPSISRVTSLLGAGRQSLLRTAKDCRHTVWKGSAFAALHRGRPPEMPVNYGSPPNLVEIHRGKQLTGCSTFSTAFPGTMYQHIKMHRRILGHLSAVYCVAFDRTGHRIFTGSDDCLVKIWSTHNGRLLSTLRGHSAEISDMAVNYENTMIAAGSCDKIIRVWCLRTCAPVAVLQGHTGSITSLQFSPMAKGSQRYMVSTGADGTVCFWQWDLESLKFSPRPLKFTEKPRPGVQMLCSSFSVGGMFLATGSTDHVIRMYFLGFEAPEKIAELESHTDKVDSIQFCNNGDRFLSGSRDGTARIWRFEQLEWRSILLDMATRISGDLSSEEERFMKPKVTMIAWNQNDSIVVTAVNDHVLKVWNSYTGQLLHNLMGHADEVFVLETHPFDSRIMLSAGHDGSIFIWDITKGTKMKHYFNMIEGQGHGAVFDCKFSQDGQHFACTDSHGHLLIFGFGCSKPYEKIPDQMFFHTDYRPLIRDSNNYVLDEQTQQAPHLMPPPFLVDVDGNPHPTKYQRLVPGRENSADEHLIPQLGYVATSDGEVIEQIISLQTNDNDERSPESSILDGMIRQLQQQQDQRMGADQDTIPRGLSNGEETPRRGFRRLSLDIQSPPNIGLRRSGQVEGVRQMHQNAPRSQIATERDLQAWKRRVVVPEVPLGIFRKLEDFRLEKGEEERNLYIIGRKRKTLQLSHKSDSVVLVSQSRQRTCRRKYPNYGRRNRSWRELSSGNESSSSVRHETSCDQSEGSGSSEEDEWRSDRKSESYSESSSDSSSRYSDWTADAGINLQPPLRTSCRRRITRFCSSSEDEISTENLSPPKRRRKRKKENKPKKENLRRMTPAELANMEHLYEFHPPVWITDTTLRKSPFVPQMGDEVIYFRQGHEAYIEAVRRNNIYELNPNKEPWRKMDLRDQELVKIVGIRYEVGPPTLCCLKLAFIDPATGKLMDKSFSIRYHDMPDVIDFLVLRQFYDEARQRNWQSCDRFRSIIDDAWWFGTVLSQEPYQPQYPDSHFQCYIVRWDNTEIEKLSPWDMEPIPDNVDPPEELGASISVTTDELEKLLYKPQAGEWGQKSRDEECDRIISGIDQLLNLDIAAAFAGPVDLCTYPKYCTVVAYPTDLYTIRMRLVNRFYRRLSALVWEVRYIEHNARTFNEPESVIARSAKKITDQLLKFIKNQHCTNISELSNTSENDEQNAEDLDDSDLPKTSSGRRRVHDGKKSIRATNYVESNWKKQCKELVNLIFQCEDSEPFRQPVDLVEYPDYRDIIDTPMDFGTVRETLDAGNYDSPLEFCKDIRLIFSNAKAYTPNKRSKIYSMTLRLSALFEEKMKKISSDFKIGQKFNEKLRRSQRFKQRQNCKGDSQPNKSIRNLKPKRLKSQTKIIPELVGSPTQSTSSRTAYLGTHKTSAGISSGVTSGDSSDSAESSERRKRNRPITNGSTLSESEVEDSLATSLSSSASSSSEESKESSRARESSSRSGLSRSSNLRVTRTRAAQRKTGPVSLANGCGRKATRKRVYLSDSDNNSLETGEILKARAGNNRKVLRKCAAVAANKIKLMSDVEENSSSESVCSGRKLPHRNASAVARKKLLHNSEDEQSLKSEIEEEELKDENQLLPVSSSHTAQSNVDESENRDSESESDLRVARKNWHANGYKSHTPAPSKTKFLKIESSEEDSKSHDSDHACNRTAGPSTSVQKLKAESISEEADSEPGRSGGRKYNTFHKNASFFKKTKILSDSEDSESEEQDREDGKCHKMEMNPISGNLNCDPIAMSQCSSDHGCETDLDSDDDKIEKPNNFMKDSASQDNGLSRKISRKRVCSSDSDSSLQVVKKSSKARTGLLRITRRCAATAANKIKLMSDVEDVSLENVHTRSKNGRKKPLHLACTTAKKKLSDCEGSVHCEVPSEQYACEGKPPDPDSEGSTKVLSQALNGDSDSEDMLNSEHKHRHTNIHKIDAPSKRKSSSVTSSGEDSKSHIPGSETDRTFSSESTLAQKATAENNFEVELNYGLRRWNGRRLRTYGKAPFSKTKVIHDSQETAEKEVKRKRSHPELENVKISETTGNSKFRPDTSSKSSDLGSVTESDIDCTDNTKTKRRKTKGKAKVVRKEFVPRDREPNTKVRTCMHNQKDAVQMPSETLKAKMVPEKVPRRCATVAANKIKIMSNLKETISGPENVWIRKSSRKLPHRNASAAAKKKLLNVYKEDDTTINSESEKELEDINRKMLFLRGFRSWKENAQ
Chain of Bromodomain-containing protein 2 (P25440 whole entry, the tested form may be a part): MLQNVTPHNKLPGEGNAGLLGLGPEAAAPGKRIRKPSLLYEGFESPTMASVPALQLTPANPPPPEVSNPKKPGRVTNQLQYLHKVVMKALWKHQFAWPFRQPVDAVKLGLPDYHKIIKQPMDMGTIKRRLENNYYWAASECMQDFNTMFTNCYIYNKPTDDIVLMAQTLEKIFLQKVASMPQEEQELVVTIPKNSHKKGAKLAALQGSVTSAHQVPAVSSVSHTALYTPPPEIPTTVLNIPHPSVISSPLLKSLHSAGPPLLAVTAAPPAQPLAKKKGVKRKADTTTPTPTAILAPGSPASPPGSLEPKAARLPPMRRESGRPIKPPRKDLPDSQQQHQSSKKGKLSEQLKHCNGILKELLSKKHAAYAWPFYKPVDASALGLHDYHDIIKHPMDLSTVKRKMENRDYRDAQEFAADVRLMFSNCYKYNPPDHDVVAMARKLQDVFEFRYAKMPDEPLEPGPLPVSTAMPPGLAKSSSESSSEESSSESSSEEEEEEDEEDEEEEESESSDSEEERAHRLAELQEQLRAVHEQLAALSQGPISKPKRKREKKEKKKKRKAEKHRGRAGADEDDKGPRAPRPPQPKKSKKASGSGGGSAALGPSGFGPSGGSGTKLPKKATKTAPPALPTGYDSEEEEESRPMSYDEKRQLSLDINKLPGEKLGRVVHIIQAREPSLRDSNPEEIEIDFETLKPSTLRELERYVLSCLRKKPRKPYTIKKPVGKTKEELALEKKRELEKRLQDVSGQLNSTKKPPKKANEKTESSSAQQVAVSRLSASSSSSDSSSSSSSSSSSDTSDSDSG
Chain of Chromatin remodeling regulator CECR2 (Q9BXF3 whole entry, the tested form may be a part): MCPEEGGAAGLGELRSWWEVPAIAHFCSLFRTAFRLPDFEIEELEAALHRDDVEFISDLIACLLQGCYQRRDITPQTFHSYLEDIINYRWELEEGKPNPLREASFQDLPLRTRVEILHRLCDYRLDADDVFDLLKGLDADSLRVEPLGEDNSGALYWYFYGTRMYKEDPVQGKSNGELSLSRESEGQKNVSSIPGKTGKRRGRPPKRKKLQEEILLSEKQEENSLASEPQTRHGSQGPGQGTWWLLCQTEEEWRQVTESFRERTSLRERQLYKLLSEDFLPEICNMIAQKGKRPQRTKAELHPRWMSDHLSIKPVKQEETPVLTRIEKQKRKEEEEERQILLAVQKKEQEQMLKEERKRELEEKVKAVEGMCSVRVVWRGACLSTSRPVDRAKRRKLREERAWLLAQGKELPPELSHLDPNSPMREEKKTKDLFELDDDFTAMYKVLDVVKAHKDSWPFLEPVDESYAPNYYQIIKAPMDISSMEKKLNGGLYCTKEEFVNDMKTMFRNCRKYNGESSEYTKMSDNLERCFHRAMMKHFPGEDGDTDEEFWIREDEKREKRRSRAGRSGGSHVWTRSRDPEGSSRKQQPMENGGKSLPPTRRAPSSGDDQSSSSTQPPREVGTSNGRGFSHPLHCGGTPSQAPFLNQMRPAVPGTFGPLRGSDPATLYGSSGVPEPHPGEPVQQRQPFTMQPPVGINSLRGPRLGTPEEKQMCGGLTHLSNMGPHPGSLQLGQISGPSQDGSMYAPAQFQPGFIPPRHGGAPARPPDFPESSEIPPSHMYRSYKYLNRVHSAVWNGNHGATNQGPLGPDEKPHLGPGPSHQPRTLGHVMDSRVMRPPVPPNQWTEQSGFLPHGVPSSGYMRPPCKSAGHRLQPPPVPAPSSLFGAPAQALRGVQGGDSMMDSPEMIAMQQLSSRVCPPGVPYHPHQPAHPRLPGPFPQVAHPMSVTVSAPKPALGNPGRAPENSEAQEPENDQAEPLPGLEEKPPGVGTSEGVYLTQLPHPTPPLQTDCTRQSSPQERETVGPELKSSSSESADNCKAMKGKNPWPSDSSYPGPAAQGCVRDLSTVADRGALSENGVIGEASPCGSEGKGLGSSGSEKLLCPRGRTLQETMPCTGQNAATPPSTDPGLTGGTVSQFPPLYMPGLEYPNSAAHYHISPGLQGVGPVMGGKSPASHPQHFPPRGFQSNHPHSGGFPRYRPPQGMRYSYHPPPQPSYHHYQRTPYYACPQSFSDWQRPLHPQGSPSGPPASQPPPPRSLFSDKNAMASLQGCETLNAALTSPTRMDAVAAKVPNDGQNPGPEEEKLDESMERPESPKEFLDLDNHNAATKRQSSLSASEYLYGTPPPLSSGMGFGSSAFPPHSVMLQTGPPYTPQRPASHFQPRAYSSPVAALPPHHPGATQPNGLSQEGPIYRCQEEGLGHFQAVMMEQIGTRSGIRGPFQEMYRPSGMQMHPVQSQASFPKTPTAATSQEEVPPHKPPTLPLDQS

COc1cc2c(cc1-c1c(C)noc1C)[nH]c1nc(C)nc(Nc3cc(C4CC4)nn3C)c12
Kd [1]: 0.52 nM | Kd [2]: > 4000 nM | Selectivity Index [3]: > 50 | Kd [4]: 570 nM | Kd [5]: > 5000 nM | Vd [6]: 0.83 L/kg | Selectivity Index [7]: > 20 | concentration at 1 h [8]: 7380 ng/g | clearance [9]: 20.8 mL/min/kg | Selectivity Index [10]: > 50 | IC50 [11]: 85 nM | Selectivity Index [12]: > 50 | IC50 [13]: 2 nM | Ki [13]: < 1 nM | Selectivity Index [14]: > 50 | Selectivity Index [15]: > 20 | AUC [16]: 9.05 µM·h | Kd [17]: > 5000 nM | Selectivity Index [18]: > 50 | Selectivity Index [19]: > 20 | Selectivity Index [20]: > 20 | Selectivity Index [21]: > 50 | concentration at 6 h [22]: 3670 ng/g | Kd [23]: 1.1 nM | Cmax [24]: 6400 ng/mL | Selectivity Index [25]: > 50 | Kd [26]: > 5000 nM | inhibition in vivo at 25 mg/kg [27]: 49.3% | Kd [28]: > 5000 nM
